Screening results as filed in PubChem.
A selection: hits, their analogues and other compounds. The true share with any hit is near 2.5%.
SENP8 block-1 – inhibitors of human SENP8 protease. inhibition, % at 20 µM. hit rate 0.64% among 360,000. AID 602440. recombinant SENP8, Nedd8 substrate fluorescence; in the data active = inhibition mostly above about 40%, no sharp cut-off; inactive = mostly below about 27%
Target sequence (Q96LD8 whole entry, looked up): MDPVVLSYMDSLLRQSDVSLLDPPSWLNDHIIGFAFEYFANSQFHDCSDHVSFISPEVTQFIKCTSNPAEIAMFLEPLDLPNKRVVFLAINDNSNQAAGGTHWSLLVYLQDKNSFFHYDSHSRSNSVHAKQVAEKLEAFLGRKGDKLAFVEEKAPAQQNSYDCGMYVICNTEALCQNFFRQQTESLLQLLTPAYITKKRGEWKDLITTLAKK
SENP6 block – blocks the human protease SENP6. Q9GZR1. Recombinant SENP6 catalytic domain, aminoluciferin luminescence. inhibition, % at 10 µM. hit rate 1.8% among 330,000;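 active = inhibition above about 50% at the single tested dose, limit read from the data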
SENP7 inh – SENP7 protease inhibition. recombinant SENP7, Z-RLRGG-aminoluciferin luminescence, 40 min. inhibition, % at 5 µM. hit rate 1.5% among 330,000. AID 434973. Q9BQF6;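 active = inhibition above about 50% at the single test dose, limit read from the data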
SENP1 inh – SENP1 (human) catalytic domain inhibition | recombinant SENP1 catalytic domain, CyPet-SUMO1-YPet FRET cleavage | inhibition, % at 10 µM | hit rate 0.21% among 360,000;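 active = inhibition at least 30% at 10 µM, raw YFP signal under a set limit, fluorescence ratio 0.5 to 1.5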
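Controls: no-enzyme wells low, DMSO-plus-enzyme wells high control. Test system: human recombinant His6-tagged SENP1 catalytic domain enzyme. Reagent: SFCypet-SUMO1-SFYpet FRET protein substrate, 25 nM final. Doses: one dose per compound, 10 µM, 0.5% DMSO. Detection: FRET, CFP and YFP emission. Timing: 50 min reaction at room temperature.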
SENP8 block-2 – SENP8 protease inhibition | hit rate 1.2% among 330,000 | purified SENP8, Z-RLRGG-aminoluciferin cleavage, luminescence | inhibition, % at 10 µM | AID 2540 | Q96LD8; in the data active = inhibition above about 50%
SENP8 conf – confirmation of human SENP8 protease inhibitors | shares compounds with SENP7 inh | Recombinant SENP8, Z-RLRGG-aminoluciferin luminescence, 60 min | inhibition, % at 12.5 µM | hit rate 40% among 6,200 | AID 488912;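 active = mean inhibition across replicates above about 50%, limit read from the data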
SENP6 confirm – confirmation of human SENP6 protease inhibitors; shares compounds with SENP7 inh; recombinant SENP6, Z-RLRGG-aminoluciferin luminescence; inhibition, % at 12.5 µM; hit rate 58% among 6,200
SENP7 conf – confirmation of human SENP7 protease inhibitors; hit rate 69% among 6,200; shares compounds with SENP7 inh; inhibition, % at 12.5 µM; recombinant SENP7, Z-RLRGG-aminoluciferin luminescence, 40 min; AID 488917
Casp3 select – caspase-3 inhibition (SENP selectivity assay); inhibition, % at 12.5 µM; purified caspase-3, Z-DEVD-aminoluciferin luminescence, 60 min; AID 488918; hit rate 60% among 6,200; shares compounds with SENP7 inh;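 active = mean inhibition above about 50%, limit read from the data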
Target sequence (P42574 28-227 limits assumed): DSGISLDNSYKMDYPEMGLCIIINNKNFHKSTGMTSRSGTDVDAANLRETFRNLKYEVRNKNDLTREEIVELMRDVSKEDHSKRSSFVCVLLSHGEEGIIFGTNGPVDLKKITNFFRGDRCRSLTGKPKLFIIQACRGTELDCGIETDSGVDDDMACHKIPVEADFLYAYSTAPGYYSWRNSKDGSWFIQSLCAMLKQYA
SENP luc ctr – counter-screen for SENP inhibitors: luminescence interference | shares compounds with SENP7 inh | Pre-incubated SENP8/Z-RLRGG-aminoluciferin, luciferase luminescence interference | inhibition, % at 12.5 µM | hit rate 39% among 6,200;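 active = mean inhibition above about 50% when retested at one dose, limit read from the data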
Of the large screens only hits and unclear results are named; the others gave an inactive call (follow-up assays come after a bar, where shown).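 Rule for the calls, unless noted: active = mean inhibition above about 50% in the one-dose retest (limit read from the data); inactive = the rest.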

CCc1ccc2oc(-c3cc(N)ccc3O)nc2c1	SENP6 block 97.4, SENP7 inh 92.3, SENP8 block-2 93.6 | SENP8 conf 67.9 | SENP6 confirm 94.4 | SENP7 conf 98.8 | Casp3 select 85.7 | SENP luc ctr inactive
CCNC(=S)NNC(=O)c1cc(-c2cccc(OCC)c2)nc2ccccc12	none
Cc1cc(C(=O)CSc2nc(N)cc(=O)[nH]2)ccc1F	SENP8 block-2 89.6 | SENP8 conf inactive | SENP6 confirm inactive | SENP7 conf inactive | Casp3 select inactive | SENP luc ctr inactive
O=C(/C=C\Nc1ccc(Br)cc1)c1cccnc1	SENP6 block 82.6, SENP7 inh 66.4, SENP8 block-2 57.0 | SENP8 conf 66.3 | SENP6 confirm 64.3 | SENP7 conf 82.9 | Casp3 select 71.1 | SENP luc ctr inactive
Cc1ccc(NC2=C/C(=N/S(=O)(=O)c3cccs3)c3ccccc3C2=O)cc1	SENP8 block-1 94, SENP6 block 77, SENP7 inh 69 | SENP8 conf inactive | SENP6 confirm 54 | SENP7 conf inactive | Casp3 select inactive | SENP luc ctr inactive
COc1ccc(/C=N/Nc2nc(C(=O)O)cs2)cc1	SENP6 block 93, SENP7 inh 97, SENP8 block-2 96 | SENP8 conf 97 | SENP6 confirm 98 | SENP7 conf 102 | Casp3 select 63 | SENP luc ctr 98
CN=c1scc(C)n1/N=C/c1ccc2c(c1)OCO2	SENP6 block 98.3, SENP7 inh 97.0, SENP8 block-2 88.1 | SENP8 conf 95.0 | SENP6 confirm 95.6 | SENP7 conf 101.7 | Casp3 select 94.7 | SENP luc ctr inactive
CCOC(=O)CN1CC(C)(C)N(CC(=O)OCC)CC1(C)C	none (no result: SENP6 block, SENP7 inh, SENP8 block-2)
C[C@@H]1COC(=O)[C@@H](CC(=O)OC(C)(C)C)C/C=C\C[C@H](CC(=O)N(CCO)Cc2ccccc2)C(=O)N1	none
CSc1ccccc1NC(=O)Nc1ccc(F)c(Cl)c1	SENP6 block 77, SENP7 inh 87, SENP8 block-2 68 | SENP8 conf inactive | SENP6 confirm 76 | SENP7 conf 96 | Casp3 select 68 | SENP luc ctr 72
CCc1nc2ccc(C(=O)NCCCN3CCCC3=O)cn2c1N(C)C(=O)C1CCCCC1	none (no result: SENP6 block, SENP7 inh, SENP8 block-2)
COc1ccccc1NC(=O)c1cc2ccc(O)cc2o/c1=N\O	SENP6 block 95.0, SENP7 inh 94.8, SENP8 block-2 94.1 | SENP8 conf inactive | SENP6 confirm 99.2 | SENP7 conf 102.6 | Casp3 select 91.6 | SENP luc ctr 51.7
Cc1ccc(NC(=O)Nc2ccc3c(c2)CCC3)cc1	none
O=C1NC2=C(C(=O)CCC2)C(c2ccc3ncccc3c2)N1 (stereo not given)	SENP7 inh 71.8 | SENP8 conf inactive | SENP6 confirm inactive | SENP7 conf inactive | Casp3 select inactive | SENP luc ctr inactive
O=C1CCCC2=C1C(c1ccncc1)Nc1ccccc1N2 (stereo not given)	none
CN(Cc1cnn(-c2ccccc2)c1)C(=O)c1cccc(S(=O)(=O)Nc2ccccc2F)c1	none (no result: SENP6 block, SENP7 inh, SENP8 block-2)
COc1cc(NC(=O)c2csc3c2CCCC3)ncn1	SENP6 block 61 | SENP8 conf inactive | SENP6 confirm inactive | SENP7 conf inactive | Casp3 select inactive | SENP luc ctr inactive
Cc1ccsc1C(=O)NNC(=O)c1ccccc1F	SENP7 inh 58.4 | SENP8 conf inactive | SENP6 confirm inactive | SENP7 conf 75.5 | Casp3 select 83.0 | SENP luc ctr 55.7
O=C1C(C2=C(O)c3ccccc3C2=O)=Nc2ccccc21	SENP8 block-1 60, SENP6 block 89, SENP8 block-2 79 | SENP8 conf inactive | SENP6 confirm 95 | SENP7 conf 100 | Casp3 select 60 | SENP luc ctr inactive
CC(=O)c1ccc(S(=O)(=O)N2CCN(c3nc(-c4cccnc4)nc4ccccc34)CC2)cc1	none
c1ccc(Cc2nc(-c3ccccn3)no2)cc1	none
